Assays:
[1] = tested on: low-social male rhesus monkeys; assay: Face recognition memory, visual paired comparison task; assay type: in vivo, rhesus macaques (Macaca mulatta)
In short: (§1)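 Young adult males trained to breathe via mask-attached nebulizer until 2 min 40 s cumulative breathing. Dosed 0, 25 or 50 IU AVP per 1 mL in 0.4% 4-chlorobutanol/0.9% NaCl vehicle (vehicle as placebo), modified Latin square order, blinded, ≥1-week washout, 0900 dosing. Unique stimulus sets per dose on monitor. Looks +1 each; ln(novel/familiar) analysed by repeated-measures REML mixed model.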

[2] = Pharmacokinetics of nebulized AVP: plasma AVP levels; assay type: in vivo, rhesus macaques (Macaca mulatta); conditions: N = 4, ELISA
In short: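 Nebulized through a face mask for 2 min 40 s of cumulative breathing at 0900 (0, 25 or 50 IU per 1 mL; diluent vehicle as placebo). Sedated with dexmedetomidine/ketamine 20 min later. Femoral blood sampled at two of 30/60/90/120 min, on EDTA, spun 1600×g 4 °C 15 min. Plasma extracted, nitrogen-dried, reconstituted, enzyme immunoassay in duplicate, expressed as ratio to the matched placebo timepoint. Washout ≥1 week.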

[3] = tested on: children with ASD; conditions: 4-wk intranasal AVP treatment, pilot clinical trial; cited from earlier work
[4] = tested on: low-social male rhesus monkeys; assay: Object recognition memory, visual paired comparison task; assay type: in vivo, rhesus macaques (Macaca mulatta); conditions: nebulized AVP (25 and 50 IU pooled) vs placebo, within-subjects, N = 8, testing began 30 min after nebulization
In short: as §1

[5] = Pharmacokinetics of nebulized AVP: cisternal CSF AVP levels; assay type: in vivo, rhesus macaques (Macaca mulatta); conditions: N = 4, ELISA
In short: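 Same blinded nebulization at 0900. Sedation with dexmedetomidine (0.015 to 0.075 mg/kg) plus ketamine (5 to 30 mg/kg) at 20 min. Paired cisternal CSF and femoral venous blood sampled at two timepoints per session (30/90 or 60/120 min). Blood-contaminated CSF excluded. Unextracted CSF run by enzyme immunoassay in duplicate. Values given as ratio to matched placebo timepoint, log-transformed, REML mixed model.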

[6] = tested on: low-social male rhesus monkeys; assay type: in vivo, rhesus macaques (Macaca mulatta); conditions: N = 8
In short: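 Low-social males habituated and given refresher mask training; next day nebulized at 0900 with 0, 25 or 50 IU per 1 mL (diluent placebo), order by modified Latin square, one-week washout. From 30 min post-dose, viewed on a monitor 61 cm from the cage videos of an unfamiliar adult male showing affiliative or aggressive behavior, interspersed with neutral nonsocial bouts, with a unique stimulus set per dose.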

[7] = tested on: people with ASD; conditions: multisite clinical trial; cited from earlier work
[8] = nebulized 25 or 50 IU AVP, 30, 60, 90, 120 min postnebulization
[9] = nebulized AVP (25 and 50 IU pooled) vs placebo, within-subjects

| Compound | face recognition memory (ratio of looks to novel versus familiar faces) ([1]; nebulized AVP (25 and 50 IU pooled) vs placebo, within-subjects, N = 8, testing began 30 min after nebulization) | recognition memory findings, 25 IU vs 50 IU AVP dose ([1]; nebulized AVP, faces and objects, N = 8) | plasma AVP levels following AVP nebulization relative to placebo, time course [2, 8] | plasma AVP level effect, 50 IU vs 25 IU dose ([2]; nebulized AVP) | social abilities in children with ASD [3] | object recognition memory (ratio of looks to novel versus familiar objects) [4] | cisternal CSF AVP levels following AVP nebulization relative to placebo, time course [5, 8] | CSF AVP level effect, 50 IU vs 25 IU dose ([5]; nebulized AVP) | affiliative response rate to conspecific aggressive cues [6, 9] | affiliative responses to conspecific affiliative communication cues [6, 9] | aggressive responses to conspecific aggressive or affiliative overtures [6, 9] | affiliative response findings, 25 IU vs 50 IU AVP dose ([6]; nebulized AVP) | aggressive response findings, 25 IU vs 50 IU AVP dose ([6]; nebulized AVP) | core behavioral symptoms in people with ASD [7] |
| --- | --- | --- | --- | --- | --- | --- | --- | --- | --- | --- | --- | --- | --- | --- |
| NC(=O)CC[C@@H]1NC(=O)[C@H](Cc2ccccc2)NC(=O)[C@H](Cc2ccc(O)cc2)NC(=O)[C@@H](N)CSSC[C@@H](C(=O)N2CCC[C@H]2C(=O)N[C@@H](CCCN=C(N)N)C(=O)NCC(N)=O)NC(=O)[C@H](CC(N)=O)NC1=O [AVP, [ARG8]-vasopressin] | rescued | did not differ between the 25 and 50 IU AVP doses | quadratic rise and fall | consistently stronger in the 50 IU AVP dose compared to the 25 IU dose | improves empathic accuracy, facial emotion recognition, and social abilities | did not differ between treatment conditions | progressive linear increase | consistently stronger in the 50 IU AVP dose compared to the 25 IU AVP dose | no treatment-related difference | reciprocated affiliative communication cues with species-typical affiliative responses | did not increase | did not differ between the 25 and 50 IU AVP doses | did not differ between the 25 and 50 IU AVP doses |  |
| CN1Cc2cc(Cl)ccc2-n2c(nnc2[C@H]2CC[C@H](Oc3ccccn3)CC2)C1 [balovaptan] |  |  |  |  |  |  |  |  |  |  |  |  |  | neither balovaptan [an AVPR1A antagonist ([49])], nor OXT ([50]), improve core behavioral symptoms |
| oxytocin [OXT] |  |  |  |  |  |  |  |  |  |  |  |  |  | neither balovaptan [an AVPR1A antagonist ([49])], nor OXT ([50]), improve core behavioral symptoms |

From paper PMC11626171 (Proceedings of the National Academy of Sciences of the …, 2024)
